Converted amounts (≈) assume the structure as drawn. The source made the active and inactive calls. No cut-off for these calls is given here.
Tests used:
Staphylococcus aureus [1] = test: Antimicrobial activity against Staphylococcus aureus NCTC 4163 at 400 ug after 18 hrs by disc-diffusion method; format: functional; conditions: NCTC 4163, 18 h, read-out: IZ
How it was run: (§1)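 Disc diffusion on Mueller-Hinton II agar per CLSI; 9 mm paper discs loaded with 400 µg compound from DMSO solution, dried, placed on agar; growth inhibition zone diameter read after 18 h at 35°C.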

Vaccinia virus = test: Antiviral activity against Human Vaccinia virus ATCC VR-1549 infected in African green monkey Vero 76 cells assessed as reduction of virus-plaque formation after 3 days by crystal violet staining; format: functional, organism-based; conditions: Orthopoxvirus vaccinia, ATCC VR-1549, Vero, 72 h
Proteus vulgaris = test: Antimicrobial activity against Proteus vulgaris NCTC 4635 at 400 ug after 18 hrs by disc-diffusion method; format: functional; how it was run: as §1
Staphylococcus aureus [2] = test: Antimicrobial activity against Staphylococcus aureus ATCC 6538 after 18 hrs by twofold serial microdilution method; format: functional; conditions: ATCC 6538, 18 h
[3] = test system: Staphylococcus epidermidis; test: Antimicrobial activity against hospital methicillin-resistant Staphylococcus epidermidis 76/04 after 18 hrs by twofold serial microdilution method; format: functional; conditions: 76/04, 18 h
How it was run: (§2)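 Twofold serial microdilution in Mueller-Hinton broth. Compound stock was made in DMSO and diluted in sterile water. Tested range was 0.125–512 µg/mL. Final inoculum was 10^5 CFU/mL. Plates were incubated 18 h at 35 °C. MIC is the lowest concentration preventing visible growth.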

[4] = test system: Staphylococcus epidermidis; test: Ratio of ciprofloxacin MIC to compound MIC for hospital methicillin-resistant Staphylococcus epidermidis 63/04 after 18 hrs by twofold serial microdilution method; format: functional
How it was run: (§3)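 Ratio of MICs for ciprofloxacin and test agent, each from twofold serial broth microdilution in Mueller-Hinton broth following CLSI guidelines. DMSO stock was diluted in sterile water to 0.125–512 µg/mL, with a final inoculum of 10^5 CFU/mL.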

Staphylococcus aureus [5] = test: Ratio of ciprofloxacin MIC to compound MIC for hospital methicillin-resistant Staphylococcus aureus 79/05 after 18 hrs by twofold serial microdilution method; format: functional; how it was run: as §3
[6] = Cytotoxicity against bovine MDBK cells assessed as cell viability after 48 to 96 hrs by MTT assay; format: cell-based, Bos taurus; conditions: cattle
[7] = test system: Staphylococcus epidermidis; test: Antimicrobial activity against hospital methicillin-resistant Staphylococcus epidermidis 151/04 after 18 hrs by twofold serial microdilution method; format: functional; conditions: 151/04, 18 h; how it was run: as §2
[8] = test system: Mammalian orthoreovirus 1; test: Antiviral activity against Reovirus type-1 ATCC VR-214 infected in BHK cells assessed as protection against virus-induced cytopathogenicity after 3 to 4 days by MTT assay; format: functional, cell-based; conditions: Mammalian orthoreovirus 1, ATCC VR-214, BHK
How it was run: (§4)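 Cells seeded in 96-well plates (BHK 5x10^4, MDBK 3x10^4 cells/well), grown overnight to confluence, infected at m.o.i. 0.01 (BHK for Reo-1, MDBK for BVDV); serial compound dilutions in maintenance medium with 0.5% inactivated FBS added after 1 h; viability by MTT after 3–4 days at 37°C; EC50 for 50% protection by linear regression.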

[9] = Cytotoxicity against African green monkey Vero 76 cells assessed as cell viability after 48 to 96 hrs by crystal violet staining; format: cell-based; conditions: chlorocebus sabaeus
Staphylococcus aureus [10] = test: Antimicrobial activity against hospital methicillin-resistant Staphylococcus aureus 80/05 after 18 hrs by twofold serial microdilution method; format: functional; conditions: 80/05, 18 h; how it was run: as §2
[11] = test system: Staphylococcus epidermidis; test: Ratio of ciprofloxacin MIC to compound MIC for hospital methicillin-resistant Staphylococcus epidermidis 24/04 after 18 hrs by twofold serial microdilution method; format: functional
[12] = Antiviral activity against Bovine viral diarrhea virus 1-NADL ATCC VR-534 infected in MDBK cells assessed as protection against virus-induced cytopathogenicity after 3 to 4 days by MTT assay; format: functional, cell-based; conditions: Bovine viral diarrhea virus isolates and strains, ATCC VR-534, MDBK; how it was run: as §4
Staphylococcus aureus [13] = test: Ratio of ciprofloxacin MIC to compound MIC for hospital methicillin-resistant Staphylococcus aureus 522/11 after 18 hrs by twofold serial microdilution method; format: functional; how it was run: as §3
Enterococcus faecalis = test: Antimicrobial activity against Enterococcus faecalis ATCC 29212 at 400 ug after 18 hrs by disc-diffusion method; format: functional; conditions: for zone of inhibition at 400 µg/disc: ATCC 29212, 18 h, read-out: IZ; how it was run: as §1
[14] = test system: Staphylococcus epidermidis; test: Antimicrobial activity against Staphylococcus epidermidis ATCC 12228 after 18 hrs by twofold serial microdilution method; format: functional; conditions: ATCC 12228, 18 h
[15] = test system: Staphylococcus epidermidis; test: Antimicrobial activity against hospital methicillin-resistant Staphylococcus epidermidis 24/04 after 18 hrs by twofold serial microdilution method; format: functional; conditions: 24/04, 18 h; how it was run: as §2
Coxsackievirus B5 = test: Antiviral activity against Human coxsackievirus B5 ATCC VR-29 infected in African green monkey Vero 76 cells assessed as reduction of virus-plaque formation after 3 days by crystal violet staining; format: functional, organism-based; conditions: Enterovirus B, ATCC VR-29, Vero, 72 h
How it was run: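 Plaque reduction: Vero-76 at 2x10^5 cells/well grown to confluent monolayers, infected 2 h at 50–100 PFU/well; after removing unadsorbed virus, overlay of D-MEM, 1% inactivated FBS, 0.75% methylcellulose with or without serial compound dilutions; 3 days at 37°C, fixed and stained with crystal violet in 50% ethanol, plaques counted; EC50 by linear regression.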

[16] = test system: Staphylococcus epidermidis; test: Antimicrobial activity against hospital methicillin-resistant Staphylococcus epidermidis 63/04 after 18 hrs by twofold serial microdilution method; format: functional; conditions: 63/04, 18 h; how it was run: as §2
Staphylococcus aureus [17] = test: Antimicrobial activity against Staphylococcus aureus ATCC 29213 at 400 ug after 18 hrs by disc-diffusion method; format: functional; conditions: ATCC 29213, 18 h, read-out: IZ; how it was run: as §1
[18] = test system: Staphylococcus epidermidis; test: Ratio of ciprofloxacin MIC to compound MIC for hospital methicillin-resistant Staphylococcus epidermidis 76/04 after 18 hrs by twofold serial microdilution method; format: functional; how it was run: as §3
[19] = test system: Staphylococcus epidermidis; test: Antimicrobial activity against hospital methicillin-resistant Staphylococcus epidermidis 31/04 after 18 hrs by twofold serial microdilution method; format: functional; conditions: 31/04, 18 h; how it was run: as §2
[20] = test system: Staphylococcus epidermidis; test: Ratio of ciprofloxacin MIC to compound MIC for hospital methicillin-resistant Staphylococcus epidermidis […]/[…] after 18 hrs by twofold serial microdilution method; format: functional, 16/04
Staphylococcus aureus [21] = test: Antimicrobial activity against Staphylococcus aureus ATCC 25923 after 18 hrs by twofold serial microdilution method; format: functional; conditions: ATCC 25923, 18 h
Staphylococcus aureus [22] = test: Ratio of ciprofloxacin MIC to compound MIC for hospital methicillin-resistant Staphylococcus aureus 57/05 after 18 hrs by twofold serial microdilution method; format: functional; how it was run: as §3
Staphylococcus aureus [23] = test: Ratio of ciprofloxacin MIC to compound MIC for hospital methicillin-resistant Staphylococcus aureus 573/11 after 18 hrs by twofold serial microdilution method; format: functional; how it was run: as §3
[24] = test system: Staphylococcus epidermidis; test: Antimicrobial activity against hospital methicillin-resistant Staphylococcus epidermidis 62/04 after 18 hrs by twofold serial microdilution method; format: functional; conditions: 62/04, 18 h; how it was run: as §2
Bacillus subtilis = test: Antimicrobial activity against Bacillus subtilis ATCC 6633 at 400 ug after 18 hrs by disc-diffusion method; format: functional; conditions: ATCC 6633, 18 h, read-out: IZ; how it was run: as §1
[25] = test system: Staphylococcus epidermidis; test: Antimicrobial activity against hospital methicillin-resistant Staphylococcus epidermidis 23/04 after 18 hrs by twofold serial microdilution method; format: functional; conditions: 23/04, 18 h; how it was run: as §2
[26] = test system: Staphylococcus epidermidis; test: Antimicrobial activity against Staphylococcus epidermidis ATCC 35984 at 400 ug after 18 hrs by disc-diffusion method; format: functional; conditions: ATCC 35984, 18 h, read-out: IZ; how it was run: as §1

SMILES	zone of inhibition at 400 µg/disc (Staphylococcus aureus [1])	EC50 (Vaccinia virus)	inhibition zone (IZ) (Proteus vulgaris)	MIC (Staphylococcus aureus [2])	MIC [3]	Ratio [4]	Ratio (Staphylococcus aureus [5])	MIC [7]	EC50 [8]	MIC (Staphylococcus aureus [10])	MIC [14]	MIC [15]	MIC [16]	zone of inhibition at 400 µg/disc (Staphylococcus aureus [17])	MIC [19]	MIC (Staphylococcus aureus [21])	MIC [24]	zone of inhibition at 400 µg/disc (Bacillus subtilis)	MIC [25]	zone of inhibition at 400 µg/disc [26]	also measured
FC(F)(F)c1cccc(NC(S)=NCc2ccccc2)c1	18 mm	> 35 µM	inactive	8 µg/mL (≈ 25.8 µM)	8 µg/mL (≈ 25.8 µM)	128	128	16 µg/mL (≈ 51.6 µM)	> 45 µM	16 µg/mL (≈ 51.6 µM)	32 µg/mL (≈ 103 µM)	16 µg/mL (≈ 51.6 µM)	16 µg/mL (≈ 51.6 µM)	16 mm	16 µg/mL (≈ 51.6 µM)	16 µg/mL (≈ 51.6 µM)	16 µg/mL (≈ 51.6 µM)	16 mm	16 µg/mL (≈ 51.6 µM)	13 mm	CC50 [6]: 40 µM; CC50 [9]: 35 µM; Ratio [11]: 128; EC50 [12]: > 40 µM; Ratio (Staphylococcus aureus [13]): 128; inhibition zone (IZ) (Enterococcus faecalis): inactive; EC50 (Coxsackievirus B5): > 35 µM; Ratio [18]: 128; Ratio [20]: 128; Ratio (Staphylococcus aureus [22]): 128; Ratio (Staphylococcus aureus [23]): 128
O=C(O)c1cn(C2CC2)c2cc(N3CCNCC3)c(F)cc2c1=O [CIPROFLOXACIN]	26 mm			0.25 µg/mL (≈ 0.754 µM)	0.125 µg/mL (≈ 0.377 µM)			4 µg/mL (≈ 12.1 µM)			0.25 µg/mL (≈ 0.754 µM)	64 µg/mL (≈ 193 µM)	4 µg/mL (≈ 12.1 µM)	22 mm	64 µg/mL (≈ 193 µM)	0.5 µg/mL (≈ 1.51 µM)	0.125 µg/mL (≈ 0.377 µM)	40 mm	2 µg/mL (≈ 6.04 µM)	32 mm	zone of inhibition at 400 µg/disc (Proteus vulgaris; NCTC 4635, 18 h, read-out: IZ): 36 mm; zone of inhibition at 400 µg/disc (Enterococcus faecalis): 15 mm
FC(F)(F)c1cccc(NC(S)=Nc2ccc(Cl)c(Cl)c2)c1	15 mm	> 16 µM	inactive	0.5 µg/mL (≈ 1.37 µM)	1 µg/mL (≈ 2.74 µM)	128	128	1 µg/mL (≈ 2.74 µM)	> 9.5 µM	2 µg/mL (≈ 5.48 µM)	2 µg/mL (≈ 5.48 µM)	1 µg/mL (≈ 2.74 µM)	2 µg/mL (≈ 5.48 µM)	15 mm	1 µg/mL (≈ 2.74 µM)	0.5 µg/mL (≈ 1.37 µM)	1 µg/mL (≈ 2.74 µM)	11 mm	1 µg/mL (≈ 2.74 µM)	13 mm	Ratio [11]: 128; EC50 [12]: > 10 µM; Ratio (Staphylococcus aureus [13]): 128; zone of inhibition at 400 µg/disc (Enterococcus faecalis): 12 mm; EC50 (Coxsackievirus B5): > 16 µM; Ratio [18]: 128; Ratio [20]: 128; Ratio (Staphylococcus aureus [22]): 128; Ratio (Staphylococcus aureus [23]): 128
